In ChEMBL document CHEMBL1145501, “Effect of macrolide usage on emergence of erythromycin-resistant Campylobacter isolates in chickens” (2007):
In brackets after ≈: the same amount, converted by molar mass. Activity calls are given as the source filed them. No cut-off for these calls is given here.

Legend:
Campylobacter jejuni [1] = experiment: Antimicrobial activity against Campylobacter jejuni 700819 mutant 9 by agar dilution method; assay type: functional
In short: (§1)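 MIC by CLSI agar dilution. Campylobacter was grown on Mueller-Hinton medium at 42°C under microaerobic conditions. Ery-resistant mutants were selected either in vitro, by plating late-log antibiotic-free broth cultures on MH agar with 2, 4 or 8 μg/ml Ery for 2 days, or from tylosin-exposed chickens.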

Campylobacter jejuni [2] = experiment: Antimicrobial activity against Campylobacter jejuni 700819 mutant 3 with cmeB mutation by agar dilution method; assay type: functional
In short: (§2)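 cmeB knockouts were made by biphasic natural transformation, using genomic DNA of 11168B (cmeB::kan) as donor. Transformants were selected on 30 μg/ml kanamycin and the insertion confirmed by PCR. The isogenic mutants were then MIC-tested by agar dilution on MH medium at 42°C under microaerobic conditions.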

Campylobacter jejuni [3] = experiment: Effect on Campylobacter jejuni S3B mutant colonization at 8 ug/ml; assay type: functional, organism-based
In short: (§3)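 Chickens colonized with C. jejuni were sampled by cloacal swabs. Serial dilutions were plated on selective MH agar with and without 8 μg/ml Ery and counted after 48 h at 42°C under microaerobic conditions, giving the Ery-nonsusceptible fraction per bird. Detection limit was about 100 CFU/g feces.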

Campylobacter jejuni [4] = experiment: Antimicrobial activity against Campylobacter jejuni 700819 mutant 4/A2074G and cmeB mutation by agar dilution method; assay type: functional; in short: as §2
Campylobacter jejuni [5] = experiment: Antimicrobial activity against Campylobacter jejuni S3BE4-1 mutant by agar dilution method; assay type: functional; in short: as §1
Campylobacter jejuni [6] = experiment: Antimicrobial activity against Campylobacter jejuni S3BE8-1 mutant by agar dilution method; assay type: functional; in short: as §1
Campylobacter jejuni [7] = experiment: Antimicrobial activity against Campylobacter jejuni 700819 mutant 8 by agar dilution method; assay type: functional; in short: as §1
Campylobacter jejuni [8] = experiment: Antimicrobial activity against Campylobacter jejuni 700819 mutant 6/A2074G and cmeB mutation by agar dilution method; assay type: functional; in short: as §2
Campylobacter jejuni [9] = experiment: Effect on Campylobacter jejuni 700819 mutant colonization at 8 ug/ml; assay type: functional, organism-based; in short: as §3
Campylobacter jejuni [10] = experiment: Antimicrobial activity against Campylobacter jejuni S3B with cmeB mutation by agar dilution method; assay type: functional; in short: as §2
Campylobacter jejuni [11] = experiment: Antimicrobial activity against Campylobacter jejuni 700819 mutant 12 by agar dilution method; assay type: functional; in short: as §1
Campylobacter coli [12] = experiment: Antimicrobial activity against Campylobacter coli MR32DE4-1 mutant by agar dilution method; assay type: functional; in short: as §1
Campylobacter jejuni [13] = experiment: Antimicrobial activity against Campylobacter jejuni 700819 mutant 11 with cmeB mutation by agar dilution method; assay type: functional; in short: as §2
Campylobacter coli [14] = experiment: Antimicrobial activity against Campylobacter coli RN14BE4-3 mutant with cmeB mutation by agar dilution method; assay type: functional; in short: as §2
Campylobacter jejuni [15] = experiment: Antimicrobial activity against Campylobacter jejuni 700819 mutant 3 by agar dilution method; assay type: functional; in short: as §1
Campylobacter jejuni [16] = experiment: Antimicrobial activity against Campylobacter jejuni S3BE2-2 mutant by agar dilution method; assay type: functional; in short: as §1
Campylobacter jejuni [17] = experiment: Antimicrobial activity against Campylobacter jejuni 700819 mutant 11 by agar dilution method; assay type: functional; in short: as §1
Campylobacter jejuni [18] = experiment: Antimicrobial activity against Campylobacter jejuni 700819 mutant 9 with cmeB mutation by agar dilution method; assay type: functional; in short: as §2
Campylobacter coli [19] = experiment: Antimicrobial activity against Campylobacter coli RN14B by agar dilution method; assay type: functional
In short: (§4)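 Erythromycin MIC by agar dilution per CLSI (formerly NCCLS). Strains were grown on Mueller-Hinton agar or in MH broth at 42°C under microaerobic conditions. MH media were supplemented with various amounts of Ery.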

Campylobacter jejuni [20] = experiment: Antimicrobial activity against Campylobacter jejuni 700819 mutant 2 by agar dilution method; assay type: functional; in short: as §1
Campylobacter coli [21] = experiment: Antimicrobial activity against Campylobacter coli RN14BE4-3 mutant by agar dilution method; assay type: functional; in short: as §1
Campylobacter jejuni [22] = experiment: Antimicrobial activity against Campylobacter jejuni 700819 mutant 7 by agar dilution method; assay type: functional; in short: as §1
Campylobacter coli [23] = experiment: Antimicrobial activity against Campylobacter coli MR32D by agar dilution method; assay type: functional; in short: as §4
Campylobacter jejuni [24] = experiment: Antimicrobial activity against Campylobacter jejuni 700819 mutant 8 with cmeB mutation by agar dilution method; assay type: functional; in short: as §2
Campylobacter jejuni [25] = experiment: Antimicrobial activity against Campylobacter jejuni 700819 with cmeB mutation by agar dilution method; assay type: functional; in short: as §2
Campylobacter coli [26] = experiment: Antimicrobial activity against Campylobacter coli AW-II-35 by agar dilution method; assay type: functional; in short: as §1
Campylobacter jejuni [27] = experiment: Antimicrobial activity against Campylobacter jejuni 700819 mutant 7 with cmeB mutation by agar dilution method; assay type: functional; in short: as §2
Campylobacter coli [28] = experiment: Antimicrobial activity against Campylobacter coli MR32DE8-1 mutant by agar dilution method; assay type: functional; in short: as §1
Campylobacter coli [29] = experiment: Antimicrobial activity against Campylobacter coli AW-ll-35/AW-ll-37 mutant in chickens assessed as reduction in colonization; assay type: functional, organism-based
In short: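 Campylobacter-free broiler chickens were orally dosed with a mixed C. coli AW-II-35 + AW-II-37 culture (10⁷ CFU/bird). Five days later one group received tylosin in drinking water (0.53 g/liter, about 110 mg/kg/day) for 3 days; a parallel group was left untreated. Cloacal swabs were serially plated on selective MH, counted after 48 h at 42°C, and compared by t test on log₁₀ CFU/g feces (P<0.01).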

Campylobacter coli [30] = experiment: Antimicrobial activity against Campylobacter coli RN14BE8-1 mutant by agar dilution method; assay type: functional; in short: as §1
Campylobacter jejuni [31] = experiment: Antimicrobial activity against Campylobacter jejuni 700819 mutant 5/A2074G and cmeB mutation by agar dilution method; assay type: functional; in short: as §2
Campylobacter coli [32] = experiment: Antimicrobial activity against Campylobacter coli RN14B with cmeB mutation by agar dilution method; assay type: functional; in short: as §2
Campylobacter jejuni [33] = experiment: Antimicrobial activity against Campylobacter jejuni S3B by agar dilution method; assay type: functional; in short: as §4
Campylobacter jejuni [34] = experiment: Antimicrobial activity against Campylobacter jejuni 700819 mutant 5 by agar dilution method; assay type: functional; in short: as §1
Campylobacter coli [35] = experiment: Antimicrobial activity against Campylobacter coli RN14BE4-2 mutant by agar dilution method; assay type: functional; in short: as §1
Campylobacter jejuni [36] = experiment: Antimicrobial activity against Campylobacter jejuni 700819 mutant 1 with cmeB mutation by agar dilution method; assay type: functional; in short: as §2
Campylobacter jejuni [37] = experiment: Antimicrobial activity against Campylobacter jejuni 700819 mutant 4 by agar dilution method; assay type: functional; in short: as §1
Campylobacter jejuni [38] = experiment: Antimicrobial activity against Campylobacter jejuni 700819 mutant 10 by agar dilution method; assay type: functional; in short: as §1
Campylobacter jejuni [39] = experiment: Antimicrobial activity against Campylobacter jejuni S3BE2-2 mutant with cmeB mutation by agar dilution method; assay type: functional; in short: as §2
Campylobacter jejuni [40] = experiment: Antimicrobial activity against Campylobacter jejuni 700819 mutant 6 by agar dilution method; assay type: functional; in short: as §1
Campylobacter jejuni [41] = experiment: Antimicrobial activity against Campylobacter jejuni 700819 mutant 1 by agar dilution method; assay type: functional; in short: as §1
Campylobacter jejuni [42] = experiment: Antimicrobial activity against Campylobacter jejuni 700819 mutant 12 with cmeB mutation by agar dilution method; assay type: functional; in short: as §2
Campylobacter jejuni [43] = experiment: Antimicrobial activity against Campylobacter jejuni S3BE4-2 mutant by agar dilution method; assay type: functional; in short: as §1
Campylobacter jejuni [44] = experiment: Antimicrobial activity against Campylobacter jejuni S3BE4-3 mutant by agar dilution method; assay type: functional; in short: as §1
Campylobacter coli [45] = experiment: Antimicrobial activity against Campylobacter coli AW-II-37 by agar dilution method; assay type: functional; in short: as §1
Campylobacter jejuni [46] = experiment: Antimicrobial activity against Campylobacter jejuni 700819 mutant 10 with cmeB mutation by agar dilution method; assay type: functional; in short: as §2
Campylobacter coli [47] = experiment: Antimicrobial activity against Campylobacter coli RN14BE8-2 mutant by agar dilution method; assay type: functional; in short: as §1
Campylobacter jejuni [48] = experiment: Antimicrobial activity against Campylobacter jejuni 700819 by agar dilution method; assay type: functional; in short: as §4
Campylobacter coli [49] = experiment: Antimicrobial activity against Campylobacter coli RN14BE4-2/A2074G and cmeB mutation by agar dilution method; assay type: functional; in short: as §2
Campylobacter coli [50] = experiment: Antimicrobial activity against Campylobacter coli RN14BE8-3 mutant by agar dilution method; assay type: functional; in short: as §1
Campylobacter jejuni [51] = experiment: Antimicrobial activity against Campylobacter jejuni 700819 mutant 2 with cmeB mutation by agar dilution method; assay type: functional; in short: as §2

CC[C@H]1OC(=O)[C@H](C)[C@@H](O[C@H]2C[C@@](C)(OC)[C@@H](O)[C@H](C)O2)[C@H](C)[C@@H](O[C@@H]2O[C@H](C)C[C@H](N(C)C)[C@H]2O)[C@](C)(O)C[C@@H](C)C(=O)[C@H](C)[C@@H](O)[C@]1(C)O [ERYTHROMYCIN]
MIC (Campylobacter jejuni [1]): 32 µg/mL (≈ 43.6 µM) | MIC (Campylobacter jejuni [2]): 0.25 µg/mL (≈ 0.341 µM) | Activity (Campylobacter jejuni [3]): Active | MIC (Campylobacter jejuni [4]): 32 µg/mL (≈ 43.6 µM) | MIC (Campylobacter jejuni [5]): 32 µg/mL (≈ 43.6 µM) | MIC (Campylobacter jejuni [6]): 256 µg/mL (≈ 349 µM) | MIC (Campylobacter jejuni [7]): 16 µg/mL (≈ 21.8 µM) | MIC (Campylobacter jejuni [8]): 32 µg/mL (≈ 43.6 µM) | Activity (Campylobacter jejuni [9]): Active | MIC (Campylobacter jejuni [10]): 1 µg/mL (≈ 1.36 µM) | MIC (Campylobacter jejuni [11]): 8 µg/mL (≈ 10.9 µM) | MIC (Campylobacter coli [12]): 8 µg/mL (≈ 10.9 µM) | MIC (Campylobacter jejuni [13]): 0.25 µg/mL (≈ 0.341 µM) | MIC (Campylobacter coli [14]): 0.125 µg/mL (≈ 0.17 µM) | MIC (Campylobacter jejuni [15]): 32 µg/mL (≈ 43.6 µM) | MIC (Campylobacter jejuni [16]): 256 µg/mL (≈ 349 µM) | MIC (Campylobacter jejuni [17]): 8 µg/mL (≈ 10.9 µM) | MIC (Campylobacter jejuni [18]): 0.25 µg/mL (≈ 0.341 µM) | MIC (Campylobacter coli [19]): 2 µg/mL (≈ 2.73 µM) | MIC (Campylobacter jejuni [20]): 8 µg/mL (≈ 10.9 µM) | MIC (Campylobacter coli [21]): 32 µg/mL (≈ 43.6 µM) | MIC (Campylobacter jejuni [22]): 8 µg/mL (≈ 10.9 µM) | MIC (Campylobacter coli [23]): 2 µg/mL (≈ 2.73 µM) | MIC (Campylobacter jejuni [24]): 0.25 µg/mL (≈ 0.341 µM) | MIC (Campylobacter jejuni [25]): 0.125 µg/mL (≈ 0.17 µM) | MIC (Campylobacter coli [26]): 0.125 µg/mL (≈ 0.17 µM) | MIC (Campylobacter jejuni [27]): 0.25 µg/mL (≈ 0.341 µM) | MIC (Campylobacter coli [28]): 32 µg/mL (≈ 43.6 µM) | Activity (Campylobacter coli [29]): Active | MIC (Campylobacter coli [30]): 32 µg/mL (≈ 43.6 µM) | MIC (Campylobacter jejuni [31]): 32 µg/mL (≈ 43.6 µM) | MIC (Campylobacter coli [32]): 0.125 µg/mL (≈ 0.17 µM) | MIC (Campylobacter jejuni [33]): 2 µg/mL (≈ 2.73 µM) | MIC (Campylobacter jejuni [34]): > 512 µg/mL | MIC (Campylobacter coli [35]): 8 µg/mL (≈ 10.9 µM) | MIC (Campylobacter jejuni [36]): 0.25 µg/mL (≈ 0.341 µM) | MIC (Campylobacter jejuni [37]): > 512 µg/mL | MIC (Campylobacter jejuni [38]): 8 µg/mL (≈ 10.9 µM) | MIC (Campylobacter jejuni [39]): 0.125 µg/mL (≈ 0.17 µM) | MIC (Campylobacter jejuni [40]): > 512 µg/mL | MIC (Campylobacter jejuni [41]): 8 µg/mL (≈ 10.9 µM) | MIC (Campylobacter jejuni [42]): 0.25 µg/mL (≈ 0.341 µM) | MIC (Campylobacter jejuni [43]): 32 µg/mL (≈ 43.6 µM) | MIC (Campylobacter jejuni [44]): 128 µg/mL (≈ 174 µM) | MIC (Campylobacter coli [45]): 0.125 µg/mL (≈ 0.17 µM) | MIC (Campylobacter jejuni [46]): 0.125 µg/mL (≈ 0.17 µM) | MIC (Campylobacter coli [47]): 32 µg/mL (≈ 43.6 µM) | MIC (Campylobacter jejuni [48]): 2 µg/mL (≈ 2.73 µM) | MIC (Campylobacter coli [49]): 0.125 µg/mL (≈ 0.17 µM) | MIC (Campylobacter coli [50]): 32 µg/mL (≈ 43.6 µM) | MIC (Campylobacter jejuni [51]): 0.125 µg/mL (≈ 0.17 µM)
